The target in test [1] is T1, 5-hydroxytryptamine receptor 1D (Homo sapiens, UniProt P28221). Description: In vitro receptor binding affinity for cloned human 5-hydroxytryptamine 1D receptor. In outline: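 Radioligand binding assay in cell lines expressing the human 5-HT1D receptor; affinity reported as Ki values. Further procedural detail is referenced to earlier work.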
In test [2] the target is T1, 5-hydroxytryptamine receptor 1D. Description: Intrinsic activity for 5-hydroxytryptamine 1D receptor. In kind it is functional. In outline:
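Agonism measured as inhibition of forskolin-stimulated adenylyl cyclase in cell lines expressing the human 5-HT1D receptor.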

Test [3] deals with T2, 5-hydroxytryptamine receptor 1A (Homo sapiens, UniProt P08908).
T2 sequence (P08908 whole entry): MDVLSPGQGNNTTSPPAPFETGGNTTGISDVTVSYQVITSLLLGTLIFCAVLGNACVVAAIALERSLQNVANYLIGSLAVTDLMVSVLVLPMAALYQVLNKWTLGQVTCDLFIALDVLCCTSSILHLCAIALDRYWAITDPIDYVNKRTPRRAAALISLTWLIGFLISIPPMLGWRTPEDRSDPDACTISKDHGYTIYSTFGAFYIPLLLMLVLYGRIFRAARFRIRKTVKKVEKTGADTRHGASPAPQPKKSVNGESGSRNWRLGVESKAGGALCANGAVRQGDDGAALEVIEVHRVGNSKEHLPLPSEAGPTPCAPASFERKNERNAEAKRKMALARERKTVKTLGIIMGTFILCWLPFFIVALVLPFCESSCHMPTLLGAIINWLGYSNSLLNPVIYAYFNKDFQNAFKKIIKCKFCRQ
The test is described as follows: In vitro receptor binding affinity for cloned human 5-hydroxytryptamine 1A receptor.

The target in test [4] is 5-hydroxytryptamine receptor 1B (Homo sapiens, UniProt P28222). The test is described as follows: In vitro receptor binding affinity for cloned human 5-hydroxytryptamine 1B receptor.
For test [5], the target named is T1, 5-hydroxytryptamine receptor 1D. The test is described as follows: Ability to inhibit forskolin-stimulated adenylate cyclase in a cell line expressing human 5-hydroxytryptamine 1D receptor. It is filed as functional.

T1 sequence (P28221 whole entry): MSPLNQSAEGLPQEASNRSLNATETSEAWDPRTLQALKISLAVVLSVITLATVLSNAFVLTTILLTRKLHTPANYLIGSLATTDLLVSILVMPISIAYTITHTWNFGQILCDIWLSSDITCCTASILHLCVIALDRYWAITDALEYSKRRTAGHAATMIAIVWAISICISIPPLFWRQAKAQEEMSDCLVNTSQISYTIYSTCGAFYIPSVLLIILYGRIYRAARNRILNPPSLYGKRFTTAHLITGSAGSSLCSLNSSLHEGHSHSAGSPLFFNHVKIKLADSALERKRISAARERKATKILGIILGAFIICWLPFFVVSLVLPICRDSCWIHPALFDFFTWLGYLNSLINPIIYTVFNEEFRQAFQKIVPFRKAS
5-hydroxytryptamine receptor 1B, sequence (P28222 whole entry): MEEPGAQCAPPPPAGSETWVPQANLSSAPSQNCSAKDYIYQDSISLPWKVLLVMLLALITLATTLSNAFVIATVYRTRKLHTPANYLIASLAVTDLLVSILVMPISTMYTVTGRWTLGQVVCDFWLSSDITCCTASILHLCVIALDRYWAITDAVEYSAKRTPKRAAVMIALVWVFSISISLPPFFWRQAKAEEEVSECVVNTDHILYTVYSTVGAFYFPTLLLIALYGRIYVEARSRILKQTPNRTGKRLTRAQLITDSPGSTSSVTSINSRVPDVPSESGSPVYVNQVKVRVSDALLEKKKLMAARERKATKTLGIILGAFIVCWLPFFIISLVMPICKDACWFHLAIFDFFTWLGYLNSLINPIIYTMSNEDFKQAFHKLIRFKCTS

Regarding `NCCc1c[nH]c2ccc(C3CCCCC3)cc12`, the Ki in test [1] turned out to be 3.4 nM. This lies in the single-digit nanomolar range.

As for `CC(C)c1ccc2[nH]cc(CCN)c2c1`, affinity in test [1] was put at a Ki of 1.1 nM. Compared with the last molecule, the Ki is about 3.1-fold lower.

As to `CCc1ccc2[nH]cc(CCN)c2c1`, the affinity in test [1] corresponds to a Ki of 3.7 nM. Against the preceding molecule, the Ki is about 3.4-fold higher.

`CN(C)CCc1c[nH]c2ccc(C(C)(C)C)cc12` gave an inhibitory constant (Ki) in test [1] of 0.44 nM. Against the preceding molecule, the Ki is about 8.4-fold lower.

In test [2], `CNS(=O)(=O)Cc1ccc2[nH]cc(CCN(C)C)c2c1` showed a maximal effect (Emax) of 93%.

For `NCCc1c[nH]c2ccc(C3CCCC3)cc12`, the inhibitory constant (Ki) in test [1] stood at 1.7 nM.

Consider `CNCCc1c[nH]c2ccc(C(C)(C)C)cc12`, for which the inhibitory constant (Ki) came out at 6.1 nM in test [3], 1.9 nM in test [4] and 0.45 nM in test [1]. In test [5], this molecule displayed an EC50 of 0.22 nM. For the same molecule, the Emax in test [2] was determined as 100%.

In test [1], `CCCN(CCC)CCc1c[nH]c2ccc(C(C)(C)C)cc12` yielded an inhibition constant (Ki) of 10.8 nM.

In test [2], `CN(C)CCc1c[nH]c2ccc(Cn3cncn3)cc12` registered an Emax of 97%.

With `CC(C)(C)c1ccc2[nH]cc(CCN)c2c1`, the inhibitory constant (Ki) in test [1] worked out at 0.6 nM.

In test [1], `CCCNCCc1c[nH]c2ccc(C(C)(C)C)cc12` had a Ki of 6.2 nM.

As to `CN[C@@H]1CCc2[nH]c3ccc(C(N)=O)cc3c2C1` [FROVATRIPTAN], the Ki in test [3] was found to be 62 nM; in test [1], […].

As for `Cc1ccc2[nH]cc(CCN)c2c1`, the affinity in test [1] corresponds to a Ki of 6.4 nM.

`CNS(=O)(=O)CCc1ccc2[nH]cc(C3CCN(C)CC3)c2c1`: the inhibition constant Ki is 45 nM in test [3], 3.3 nM in test [4] and 2.3 nM in test [1]. The same molecule displayed a 50% effective concentration (EC50) in test [5] of 1.6 nM. The molecule also returned a maximum response (Emax) in test [2] of 100%.

As a reminder, the Ki is a measure of affinity in units of concentration, obtained from inhibition or displacement. A higher Ki goes with a looser hold on the target. As a reminder, the Emax is the size of the effect at its maximum, as opposed to the concentration needed. Usually EC50 stands for the concentration that produces a half-maximal response.

The values are drawn from ChEMBL document CHEMBL1132575 (J Med Chem, 1999).
